Assay results as given in ChEMBL document CHEMBL1155063 (Bioorg Med Chem, 2008).

Target: Telomerase reverse transcriptase (Homo sapiens, UniProt O14746)
Assay: Inhibition of G-quadruplex-induced human TERT in H1299 cells by TRAP assay
Assay type: cell-based
How it was run: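 Modified TRAP assay using 2 µg total lysate from H1299 lung cancer cells as the telomerase source. Compounds were tested at 1, 5, 10 and 20 µM. Products were resolved on 10% polyacrylamide gels and stained with SYBR Green. A Taq-polymerase internal control was included, along with positive and negative controls.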

Sequence of Telomerase reverse transcriptase (O14746 whole entry): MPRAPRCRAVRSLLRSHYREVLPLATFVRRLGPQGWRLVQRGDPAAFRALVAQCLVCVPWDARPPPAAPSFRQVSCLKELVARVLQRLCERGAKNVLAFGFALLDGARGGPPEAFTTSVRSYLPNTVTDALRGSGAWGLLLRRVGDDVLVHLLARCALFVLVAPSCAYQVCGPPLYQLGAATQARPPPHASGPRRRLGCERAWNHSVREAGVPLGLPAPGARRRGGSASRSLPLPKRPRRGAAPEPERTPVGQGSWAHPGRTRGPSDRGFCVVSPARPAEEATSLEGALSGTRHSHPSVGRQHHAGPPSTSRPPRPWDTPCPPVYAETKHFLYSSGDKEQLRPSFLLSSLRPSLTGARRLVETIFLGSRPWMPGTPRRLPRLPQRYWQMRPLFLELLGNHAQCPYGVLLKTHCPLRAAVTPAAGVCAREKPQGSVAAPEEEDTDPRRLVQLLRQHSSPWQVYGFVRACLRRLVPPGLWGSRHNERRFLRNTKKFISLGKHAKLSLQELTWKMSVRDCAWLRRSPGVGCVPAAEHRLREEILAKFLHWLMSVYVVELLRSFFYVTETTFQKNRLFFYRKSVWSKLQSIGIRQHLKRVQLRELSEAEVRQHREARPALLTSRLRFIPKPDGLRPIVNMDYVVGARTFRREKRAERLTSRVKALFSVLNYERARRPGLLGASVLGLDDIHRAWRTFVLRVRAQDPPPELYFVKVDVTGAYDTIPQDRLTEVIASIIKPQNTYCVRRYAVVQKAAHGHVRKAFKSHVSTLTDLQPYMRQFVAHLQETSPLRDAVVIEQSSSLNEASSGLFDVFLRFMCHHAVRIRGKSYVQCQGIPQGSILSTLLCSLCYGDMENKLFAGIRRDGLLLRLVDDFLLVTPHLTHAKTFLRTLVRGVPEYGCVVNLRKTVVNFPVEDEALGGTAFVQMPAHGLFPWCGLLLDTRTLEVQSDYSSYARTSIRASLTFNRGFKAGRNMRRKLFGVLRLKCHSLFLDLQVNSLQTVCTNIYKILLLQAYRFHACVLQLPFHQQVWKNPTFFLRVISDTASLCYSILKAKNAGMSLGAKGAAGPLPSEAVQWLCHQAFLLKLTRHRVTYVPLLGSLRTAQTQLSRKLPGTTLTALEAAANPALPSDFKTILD

O=C(CCN1CCCC1)Nc1ccc2c(c1)C(=O)c1cc(NC(=O)CCN3CCCC3)ccc1C2=O
IC50: 6.7 µM
